Activity calls are given as the source filed them.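 Rule for the calls: active = fitted curve rises past 10% of the positive control signal at or below the top valid tested dose; inconclusive = flat fit between 30 and 70%, or an unreliable fit; inactive = the rest, including signal that falls instead.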
Assays:
[1] = apoptosis induction in tBid-primed mouse fibroblasts – cell-based, MEF A1-2A-tBid, luminescence, dry powder, set 3, orthogonal assay for A1 inhibitor project, dose response (AID 504360); settings: MEF A1-2A-tBid cells, caspase-3/7 luminescence, 3 h; at 35 µM (top of the series)
Procedure, shortened: (§1)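 System: mouse embryonic fibroblasts co-expressing A1 and tBid (A1-2A-tBid), primed. Amount: 2500 cells per well. Measured by: Caspase-Glo 3/7 luminescence. Incubation: 3 h compound at 37 °C, 1 h reagent at room temperature. Buffer or medium: RPMI-1640 growth medium with 10% FBS. Doses: 100 nL pinned compound. Read-out: Caspase-3/7 activity.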

[2] = test system: MEF A1-2A-tBid cells, caspase-3/7 luminescence, 3 h; test: as above
Procedure, shortened: as §1

## COc1nc2ccccc2c(Cl)c1[N+](=O)[O-]
[1]
  caspase activation: 1.9% (inactive)

## O=C(COc1ccc(Cl)cc1Cl)NNc1nc(N2CCOCC2)nc(N2CCOCC2)n1
[1]
  caspase activation: -1.25% (inactive)

## Cc1ccc(Sc2c(Sc3ccc(C)cc3)c3ccccc3n(Cc3ccccc3)c2=O)cc1
[1]
  caspase activation: 1.55% (inactive)

## C/C(=N\Nc1nc(N2CCCCC2)nc(N2CCCCC2)n1)c1ccc(F)cc1
[1]
  caspase activation: -0.355% (inactive)

## Cc1ccc(S(=O)(=O)c2c([N+](=O)[O-])c(=O)n(C)c3ccccc23)cc1
[2]
  AC10: 3190 nM

## Cc1ccc(Sc2c(Sc3ccc(C)cc3)c3ccccc3n(C)c2=O)cc1
[1]
  caspase activation: 0.911% (inactive)

## Cn1c(=O)c([N+](=O)[O-])c(Sc2ccccn2)c2ccccc21
[2]
  AC10: 2950 nM

## COc1ccc(CCNc2nc(N3CCOCC3)nc(N3CCOCC3)n2)cc1OC
[1]
  caspase activation: 1.3% (inactive)

## O=c1[nH]c2ccccc2c(O)c1[N+](=O)[O-]
[1]
  caspase activation: 2.36% (inactive)

## Cn1c(=O)c(Sc2ccccn2)c(Sc2ccccn2)c2ccccc21
[1]
  caspase activation: 3.1% (inactive)

## COc1ccc(CCNc2nc(N3CCCC3)nc(N3CCCC3)n2)cc1OC
[1]
  caspase activation: 3.4% (inactive)

## COCCn1c(=O)c(Sc2ccc(C)cc2)c(Sc2ccc(C)cc2)c2ccccc21
[1]
  caspase activation: 1.26% (inactive)

## CCn1c(=O)c(Sc2ccc(C)cc2)c(Sc2ccc(C)cc2)c2ccccc21
[1]
  caspase activation: 5.31% (inactive)

## COCCn1c(=O)c([N+](=O)[O-])c(Sc2ccc(C)cc2)c2ccccc21
[2]
  AC10: 16700 nM

## Cc1ccc(Sc2c([N+](=O)[O-])c(=O)n(C)c3ccccc23)cc1
[1]
  caspase activation: 10.3% (inactive)

## CCn1c(=O)c([N+](=O)[O-])c(Sc2ccc(C)cc2)c2ccccc21
[1]
  caspase activation: 1.72% (inactive)

## CC1(C)CCC(c2ccc(Cl)cc2)=C(CN2CCN(c3ccc(C(=O)NS(=O)(=O)c4ccc(N[C@H](CCN5CCOCC5)CSc5ccccc5)c(S(=O)(=O)C(F)(F)F)c4)cc3)CC2)C1
[2]
  AC10: 579 nM

## O=c1[nH]c2ccccc2c(Cl)c1[N+](=O)[O-]
[2]
  AC10: 2540 nM

## O=c1c([N+](=O)[O-])c(Cl)c2ccccc2n1Cc1ccccc1
[2]
  AC10: 12400 nM

## COc1c([N+](=O)[O-])c(=O)n(C)c2ccccc12
[1]
  caspase activation: 1.76% (inactive)

## CCn1c(=O)c([N+](=O)[O-])c(Cl)c2ccccc21
[2]
  AC10: 1950 nM

## COc1nc2ccccc2c(Sc2ccc(C)cc2)c1[N+](=O)[O-]
[1]
  caspase activation: 1.61% (inactive)

## Cn1c(=O)c([N+](=O)[O-])c(S(C)(=O)=O)c2ccccc21
[2]
  AC10: 3280 nM

## Cn1c(=O)c([N+](=O)[O-])c(Cl)c2ccccc21
[2]
  AC10: 1880 nM

## Cc1ccc(Sc2c([N+](=O)[O-])c(=O)n(Cc3ccccc3)c3ccccc23)cc1
[1]
  caspase activation: 3.46% (inactive)

## COc1ccc(N2CCN(c3nc(NCCc4ccc(OC)c(OC)c4)nc(N4CCOCC4)n3)CC2)cc1
[1]
  caspase activation: -0.079% (inactive)

## COCCn1c(=O)c([N+](=O)[O-])c(Cl)c2ccccc21
[2]
  AC10: 1470 nM

From PubChem BioAssay AID504360 (Broad Institute, 2011)
